Measurements from ChEMBL document CHEMBL5252540, “3-Aroyl-1,4-diarylpyrroles Inhibit Chronic Myeloid Leukemia Cell Growth through an Interaction with Tubulin” (ACS Med Chem Lett, 2017).
Values belong to the compound of their own block, whether it stands above or below them. Activity calls are given as the source filed them. No cut-off for these calls is given here.

Legend:
[1] = tested on: MCF7; assay: Cytotoxicity against human MCF7 cells assessed as cell growth inhibition incubated for 3 days by trypan blue exclusion assay; assay type: functional, cell-based; conditions: MCF7, 72 h
How it was run: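 MCF-7 human breast carcinoma cells; growth inhibition; triplicate experiments.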

[2] = biological target: Tubulin (Homo sapiens) (UniProt P68371+Q9H4B7+P0DPH7+P68366+Q13509+Q71U36+P04350+Q3ZCM7+P07437+P68363+Q9BQE3+Q6PEY2+Q13885+Q9BVA1+Q9BUF5); assay: Inhibition of [3H]colchicine binding to tubulin (unknown origin) at 5 uM incubated for 10 mins relative to control; assay type: protein-complex assay
[3] = biological target: Tubulin; assay: Inhibition of tubulin (unknown origin) polymerization preincubated for 15 mins followed by GTP addition by turbidity based spectrophotometer analysis; assay type: protein-complex assay, Homo sapiens
[4] = tested on: KU812 cell line; assay: Induction of cell cycle arrest in human KU812 cells assessed as accumulation of cells at G2/M phase incubated for 2 to 8 hrs by RNase/PI staining based flow cytometry analysis (reference value: 35.7+/-[…]); assay type: functional; conditions: time 2-8 hrs
[5] = tested on: LAMA-84; assay: Downregulation of phospho cofilin protein expression in human LAMA-84 cells at 100 nM incubated for 24 hrs by Western blot analysis; assay type: functional, cell-based
[6] = tested on: LAMA-84; assay: Downregulation of unphosphorylated beta-catenin protein expression in human LAMA-84 cells at 100 nM incubated for 24 hrs by Western blot analysis; assay type: functional, cell-based
[7] = tested on: KU812 cell line; assay: Induction of apoptosis in human KU812 cells assessed as increase in PARP cleavage measured after 24 hrs by Western blot analysis; assay type: functional, cell-based
How it was run: (§1)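 KU812 cells treated for 6 h and 24 h; immunoblotting for p21Cip/WAF1 and PARP cleavage.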

[8] = tested on: KYSE-150 cell line; assay: Cytotoxicity against human KYSE-150 cells assessed as cell growth inhibition incubated for 48 to 96 hrs by celltiter-flor reagent based fluorescence assay; assay type: functional
[9] = tested on: HCT-116; assay: Cytotoxicity against human HCT-116 cells assessed as cell growth inhibition incubated for 48 hrs by MTT assay; assay type: functional, cell-based; conditions: HCT-116, 48 h
[10] = biological target: Bcr/Abl fusion protein (Homo sapiens) (UniProt P00519+P11274); assay: Inhibition of BCR-ABL phospho-activation in human LAMA-84 cells at 100 nM incubated for 24 hrs by Western blot analysis; assay type: cell-based
Bcr/Abl fusion protein (Homo sapiens), sequence (P00519 whole entry, looked up, the tested form may be a part): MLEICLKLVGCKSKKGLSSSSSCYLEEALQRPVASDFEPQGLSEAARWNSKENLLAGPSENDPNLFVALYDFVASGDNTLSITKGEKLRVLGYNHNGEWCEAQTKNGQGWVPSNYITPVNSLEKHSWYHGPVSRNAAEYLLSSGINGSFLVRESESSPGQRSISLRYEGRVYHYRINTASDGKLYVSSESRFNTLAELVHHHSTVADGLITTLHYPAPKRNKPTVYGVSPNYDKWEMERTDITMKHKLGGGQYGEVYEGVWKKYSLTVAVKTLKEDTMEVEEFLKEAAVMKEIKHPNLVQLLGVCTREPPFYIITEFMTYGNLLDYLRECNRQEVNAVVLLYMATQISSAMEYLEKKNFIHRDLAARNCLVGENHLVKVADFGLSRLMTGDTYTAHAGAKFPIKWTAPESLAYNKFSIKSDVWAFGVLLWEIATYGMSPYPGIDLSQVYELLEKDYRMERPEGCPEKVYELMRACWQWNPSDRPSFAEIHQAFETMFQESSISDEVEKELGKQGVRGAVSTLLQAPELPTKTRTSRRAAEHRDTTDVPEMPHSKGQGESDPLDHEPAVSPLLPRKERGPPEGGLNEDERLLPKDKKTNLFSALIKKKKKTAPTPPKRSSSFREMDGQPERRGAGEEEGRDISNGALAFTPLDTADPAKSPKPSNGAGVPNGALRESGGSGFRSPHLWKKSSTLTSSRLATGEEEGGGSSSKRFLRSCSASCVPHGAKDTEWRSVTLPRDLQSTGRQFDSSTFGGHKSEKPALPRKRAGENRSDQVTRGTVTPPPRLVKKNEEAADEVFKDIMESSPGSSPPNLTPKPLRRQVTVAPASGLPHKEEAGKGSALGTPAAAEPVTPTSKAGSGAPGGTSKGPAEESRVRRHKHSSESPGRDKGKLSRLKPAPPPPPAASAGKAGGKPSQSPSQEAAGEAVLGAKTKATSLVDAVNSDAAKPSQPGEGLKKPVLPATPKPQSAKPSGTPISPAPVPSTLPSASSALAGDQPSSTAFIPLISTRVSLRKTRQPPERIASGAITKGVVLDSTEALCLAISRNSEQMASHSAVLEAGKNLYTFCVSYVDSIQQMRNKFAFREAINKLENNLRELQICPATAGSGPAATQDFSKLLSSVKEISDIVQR
Bcr/Abl fusion protein (Homo sapiens), sequence (P11274 whole entry, looked up, the tested form may be a part): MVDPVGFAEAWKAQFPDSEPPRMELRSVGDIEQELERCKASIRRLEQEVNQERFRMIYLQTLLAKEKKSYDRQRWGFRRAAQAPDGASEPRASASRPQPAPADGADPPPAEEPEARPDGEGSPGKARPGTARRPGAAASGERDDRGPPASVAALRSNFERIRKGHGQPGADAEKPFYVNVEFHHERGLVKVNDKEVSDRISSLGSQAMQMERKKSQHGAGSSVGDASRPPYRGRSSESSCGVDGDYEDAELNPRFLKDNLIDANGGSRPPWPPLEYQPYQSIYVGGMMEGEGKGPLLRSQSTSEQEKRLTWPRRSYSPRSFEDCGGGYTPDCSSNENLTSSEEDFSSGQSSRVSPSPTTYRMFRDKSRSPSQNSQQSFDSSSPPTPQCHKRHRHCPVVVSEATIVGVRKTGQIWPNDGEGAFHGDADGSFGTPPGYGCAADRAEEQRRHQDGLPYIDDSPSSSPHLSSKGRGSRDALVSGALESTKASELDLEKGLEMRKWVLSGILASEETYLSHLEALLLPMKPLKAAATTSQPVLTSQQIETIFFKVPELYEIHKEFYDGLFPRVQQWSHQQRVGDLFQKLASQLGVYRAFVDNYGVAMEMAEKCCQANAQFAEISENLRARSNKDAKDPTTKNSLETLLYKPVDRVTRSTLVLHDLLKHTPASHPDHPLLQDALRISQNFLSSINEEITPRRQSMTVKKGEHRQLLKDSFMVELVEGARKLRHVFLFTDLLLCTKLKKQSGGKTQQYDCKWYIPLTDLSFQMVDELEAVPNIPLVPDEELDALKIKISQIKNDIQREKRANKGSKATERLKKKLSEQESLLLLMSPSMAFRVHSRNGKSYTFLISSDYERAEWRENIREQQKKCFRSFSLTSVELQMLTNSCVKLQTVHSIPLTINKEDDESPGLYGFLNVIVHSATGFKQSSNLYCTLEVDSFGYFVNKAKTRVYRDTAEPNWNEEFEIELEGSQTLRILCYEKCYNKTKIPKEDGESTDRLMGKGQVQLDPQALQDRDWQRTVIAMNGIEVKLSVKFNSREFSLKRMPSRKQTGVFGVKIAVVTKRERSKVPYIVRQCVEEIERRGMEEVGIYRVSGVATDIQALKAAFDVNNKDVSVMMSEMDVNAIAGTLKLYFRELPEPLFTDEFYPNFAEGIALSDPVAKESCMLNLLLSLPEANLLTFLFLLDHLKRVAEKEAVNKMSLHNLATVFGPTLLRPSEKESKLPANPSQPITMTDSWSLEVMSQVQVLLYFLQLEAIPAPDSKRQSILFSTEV
How it was run: (§2)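 LAMA84 cells cultured 24 h at 100 nM, alongside IM 100 nM and DMSO controls; lysates analysed by Western immunoblotting for BCR/ABL auto-activation and total E-cadherin.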

[11] = tested on: KBM5; assay: Cytotoxicity against imatinib mesylate resistant human KBM5 cells expressing BCR/ABL T315I mutant assessed as cell growth inhibition; assay type: functional, cell-based
How it was run: (§3)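 Hematopoietic KBM5 cells ectopically expressing IM-sensitive wild-type or IM-resistant T315I BCR/ABL, dosed over a concentration range; growth measured by MTT assay; average IC50 from triplicate experiments.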

[12] = tested on: KU812 cell line; assay: Antiproliferative activity against human KU812 cells expressing BCR/ABL assessed as cell growth inhibition; assay type: functional, cell-based
How it was run: (§4)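 KU812 or LAMA84 CML blast-crisis cells (BCR/ABL-expressing) exposed to increasing doses for 48 h; proliferation read by MTT assay; triplicate experiments.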

[13] = tested on: KU812 cell line; assay: Induction of morphological changes in human KU812 cells expressing BCR/ABL assessed as multiple centrosome cells with failed cytokinesis at 100 nM incubated for 16 hrs by immunostaining based phase contrast microscopic analysis; assay type: functional, cell-based
How it was run: (§5)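 KU812 cells treated with 100 nM versus DMSO vehicle; shape examined by phase contrast microscopy with tubulin immunostaining, scoring elongation, multiple centrosomes and failed cytokinesis.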

[14] = tested on: KU812 cell line; assay: Induction of apoptosis in human KU812 cells assessed as upregulation of caspase-3 activation by flow cytometry; conditions: time 0-24 hrs, TDE = time-dependent effect
[15] = tested on: KBM5; assay: Potentiation of imatinib mesylate induced apoptosis in human KBM5 cells expressing BCR/ABL T315I mutant assessed as increase in pro-apoptogenic effect at 100 nM incubated for 24 hrs by annexin V-FITC/propidium iodide staining based flow cytometry analysis; assay type: functional, cell-based
How it was run: (§6)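 Annexin V-FITC staining to detect early cell death after 24 h; IM given with or without 100 nM test agent; read by flow cytometry; triplicate experiments.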

[16] = tested on: KU812 cell line; assay: Induction of cell cycle arrest in human KU812 cells assessed as accumulation of cells at sub-G1 phase incubated for 2 to 8 hrs by RNase/PI staining based flow cytometry analysis relative to control; assay type: functional; conditions: time 2-8 hrs
How it was run: (§7)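 KU812 cells treated with 100 nM versus DMSO vehicle for 2-8 h or 24 h; cell cycle distribution (G2/M, sub-G1) by flow cytometry.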

[17] = tested on: LAMA-84; assay: Antiproliferative activity against human LAMA-84 cells expressing BCR/ABL assessed as cell growth inhibition; assay type: functional, cell-based; how it was run: as §4
[18] = tested on: KU812 cell line; assay: Antiproliferative activity against human KU812 cells expressing BCR/ABL assessed as cell growth inhibition at 12 nM incubated for 48 hrs by MTT assay relative to control; assay type: functional; how it was run: as §4
[19] = tested on: KU812 cell line; assay: Induction of apoptosis in human KU812 cells assessed as upregulation of p21 Cip/WAF1 protein expression incubated for 6 hrs by Western blot analysis; assay type: functional, cell-based; how it was run: as §1
[20] = tested on: KBM5; assay: Cytotoxicity against imatinib mesylate sensitive human KBM5 cells expressing wild type BCR/ABL assessed as cell growth inhibition; assay type: functional, cell-based; how it was run: as §3
[21] = Cytotoxicity against human PBMC cells assessed as reduction in cell viability up to 1 uM incubated for 48 hrs by MTT assay; assay type: toxicity, cell-based
How it was run: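 Peripheral blood mononuclear cells isolated from healthy donors, exposed to compound up to 1 μM for 48 h; viability read by MTT assay; triplicate experiments.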

[22] = tested on: KU812 cell line; assay: Induction of cell cycle arrest in human KU812 cells assessed as accumulation of cells at G2/M phase incubated for 24 hrs by RNase/PI staining based flow cytometry analysis relative to control; assay type: functional; how it was run: as §7
[23] = tested on: LAMA-84; assay: Potentiation of imatinib mesylate induced antiproliferative activity against human LAMA-84 cells assessed as imatinib mesylate IC50 incubated for 48 hrs by MTT assay; assay type: functional, cell-based; conditions: LAMA-84, 48 h
[24] = tested on: KU812 cell line; assay: Induction of morphological changes in human KU812 cells assessed as elongated shape at 100 nM incubated for 16 hrs by immunostaining based phase contrast microscopic analysis; assay type: functional, cell-based; how it was run: as §5
[25] = tested on: LAMA-84; assay: Downregulation of E-cadherin protein level in human LAMA-84 cells at 100 nM incubated for 24 hrs by Western blot analysis; assay type: functional, cell-based; how it was run: as §2
[26] = tested on: KU812 cell line; assay: Induction of apoptosis in human KU812 cells assessed as appearance of blue-to-cyan fluorescence in nucleus by Hoechst-3258 staining based analysis; assay type: functional, cell-based
How it was run: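 KU812 cells treated with compound versus DMSO control; nuclear morphology by Hoechst-3258 staining, blue-to-cyan fluorescence scored as apoptotic.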

[27] = tested on: KBM5; assay: Induction of apoptosis in imatinib mesylate resistant human KBM5 cells expressing BCR/ABL-T315I mutant assessed as annexin V positive cells incubated for 48 hrs by annexin V-FITC/propidium iodide staining based flow cytometry analysis (reference value: 2.2+/-1.8%); assay type: functional
[28] = tested on: LAMA-84; assay: Antiproliferative activity against human LAMA-84 cells expressing BCR/ABL assessed as cell growth inhibition at 12 nM incubated for 48 hrs by MTT assay relative to control; assay type: functional; how it was run: as §4
[29] = tested on: KU812 cell line; assay: Induction of apoptosis in human KU812 cells assessed as upregulation of p21 Cip/WAF1 protein expression measured after 24 hrs by Western blot analysis; assay type: functional, cell-based; how it was run: as §1
[30] = tested on: KBM5; assay: Potentiation of imatinib mesylate induced apoptosis in human KBM5 cells expressing wild type BCR/ABL assessed as increase in pro-apoptogenic effect at 100 nM incubated for 24 hrs by annexin V-FITC/propidium iodide staining based flow cytometry analysis; assay type: functional, cell-based; how it was run: as §6
[31] = tested on: LAMA-84; assay: Effect on total beta-catenin protein level in human LAMA-84 cells at 100 nM incubated for 24 hrs by Western blot analysis; assay type: functional, cell-based
[32] = tested on: LAMA-84; assay: Effect on total cofilin protein level in human LAMA-84 cells at 100 nM incubated for 24 hrs by Western blot analysis; assay type: functional, cell-based
[33] = tested on: HepG2; assay: Cytotoxicity against human HepG2 cells assessed as cell growth inhibition incubated for 48 hrs by MTT assay; assay type: functional, cell-based; conditions: HepG2, 48 h
[34] = tested on: KBM5; assay: Induction of apoptosis in imatinib mesylate sensitive human KBM5 cells expressing wild type BCR/ABL assessed as annexin V positive cells incubated for 48 hrs by annexin V-FITC/propidium iodide staining based flow cytometry analysis (reference value: 2.2+/-1.8%); assay type: functional
[35] = tested on: KU812 cell line; assay: Induction of apoptosis in human KU812 cells assessed as accumulation of cells at sub-G1 phase incubated for 24 hrs by RNase/PI staining based flow cytometry analysis (reference value: 0.4+/-0.8%); assay type: functional
[36] = tested on: OVCAR-8; assay: Cytotoxicity against human OVCAR-8 cells assessed as cell growth inhibition incubated for 3 days by trypan blue exclusion assay; assay type: functional, cell-based; conditions: OVCAR-8, 72 h
[37] = tested on: NCI/ADR-RES; assay: Cytotoxicity against human NCI/ADR-RES cells overexpressing p-glycoprotein assessed as cell growth inhibition incubated for 3 days by trypan blue exclusion assay; assay type: functional, cell-based; conditions: 72 h

Compound: COc1cc(C(=O)c2cn(-c3ccccc3)cc2-c2ccc(N)cc2)cc(OC)c1OC
- Activity [4]: 60.3%
- Activity [5]: Active
- Activity [6]: Active
- Activity [7]: Active
- IC50 [8]: 20 nM
- IC50 [9]: 20 nM
- inhibition [10]: inactive
- IC50 [11]: 18 nM
- IC50 [12]: 12 nM
- inhibition [2]: 81%
- Activity [13]: Active
- Activity [14]: Tde
- Activity [15]: Active
- Activity [16]: <10%
- IC50 [17]: 14 nM
- inhibition at 0.012 µM [18]: 50%
- Activity [19]: Active
- IC50 [20]: 15 nM
- Activity [21]: Non-Toxic
- Activity [22]: 11.4%
- IC50 [23]: < 10 nM
- Activity [24]: Active
- Activity [25]: Active
- Activity [26]: Active
- Activity [27]: 58.2%
- inhibition at 0.012 µM [28]: 50%
- Activity [29]: inactive
- Activity [30]: Active
- Activity [31]: inactive
- Activity [32]: inactive
- IC50 [33]: 46 nM
- Activity [34]: 62.6%
- Activity [35]: 75.6%

Compound: COc1cc(C(=O)c2cn(-c3cccc(C)c3)cc2-c2ccccc2)cc(OC)c1OC
- IC50 [1]: 120 nM
- inhibition [2]: 82%
- IC50 [3]: 1700 nM

Compound: COc1cc(C(=O)c2cn(-c3ccc(F)cc3)cc2-c2ccccc2)cc(OC)c1OC
- IC50 [36]: 180 nM
- IC50 [1]: 15 nM
- IC50 [37]: 110 nM
- inhibition [2]: 62%
- IC50 [3]: 1300 nM

Compound: COc1cc(C(=O)c2ccn(-c3cccc(N)c3)c2)cc(OC)c1OC
- IC50 [12]: 28 nM
- IC50 [17]: 28 nM

Further compounds by falling IC50 [3], results first:

- inhibition [2]: 42%
- IC50 [3]: 2900 nM
Compound: COc1cc(C(=O)c2cn(-c3cccc(F)c3)cc2-c2ccccc2)cc(OC)c1OC
- IC50 [1]: 350 nM

- inhibition [2]: 29%
- IC50 [3]: 2000 nM
Compound: COc1cc(C(=O)c2cn(-c3ccccc3F)cc2-c2ccccc2)cc(OC)c1OC
- IC50 [1]: 85 nM

- inhibition [2]: 47%
- IC50 [3]: 760 nM
Compound: COc1cc(C(=O)c2cn(-c3ccccc3)cc2-c2ccc(F)cc2)cc(OC)c1OC
- IC50 [1]: 78 nM

- inhibition [2]: 72%
- IC50 [3]: 580 nM
Compound: COc1cc(C(=O)c2cn(-c3ccccc3)cc2-c2ccccc2F)cc(OC)c1OC
- IC50 [1]: 30 nM
